Compound activity (PubChem)
In the library only some 2.6% were active in any assay of this set; here they are far more common.
CASP6 VEID inh = human caspase-6 inhibitors, primary screen, biochemical, VEID-R110 fluorescence, single point, set 2; AID 686996, 2013; inhibition, % at 12.5 µM; P55212; purified caspase-6, Z-VEID-R110 cleavage fluorescence; hit rate 0.53% among 350,000;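 active = mean inhibition across replicates at least about 35%, with every replicate also reaching that limit, limit read from the data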
Target sequence (P55212 24-179 limits assumed): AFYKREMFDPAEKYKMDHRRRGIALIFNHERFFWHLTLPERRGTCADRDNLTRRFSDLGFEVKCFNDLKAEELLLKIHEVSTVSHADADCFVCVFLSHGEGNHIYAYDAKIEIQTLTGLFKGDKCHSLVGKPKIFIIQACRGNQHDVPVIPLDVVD
Target sequence (P55212 194-293 limits assumed): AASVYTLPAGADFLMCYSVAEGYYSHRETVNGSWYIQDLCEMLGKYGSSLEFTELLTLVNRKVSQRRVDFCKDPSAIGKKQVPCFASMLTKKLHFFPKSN
UCH37 inh = inhibitors of human UCH37 deubiquitinase, primary screen, biochemical, Ub-AMC cleavage, fluorescence; Ubiquitin carboxyl-terminal hydrolase isozyme L5 (Homo sapiens), Q9Y5K5; purified proteasome/UCH37; inhibition, % (no concentration beside the values); hit rate 0.33% among 330,000; AID 588478, 2011;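 active = mean inhibition over replicate wells above about 20%, limit read from the data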
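System: Proteasome-associated human UCH37 deubiquitinase; Input: 0.15 nM proteasome in added enzyme buffer; Also added: Ub-AMC substrate from 1 µM stock; Incubation: 30 min compound-proteasome preincubation then 25 min substrate reaction, room temperature; Detection: fluorescence, ex 355 nm, em 460 nm; Read-out: % inhibition of Ub-AMC cleavage fluorescence; Benchmarks: no-proteasome and no-compound wells.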
NSD2 HMT inh = NSD2 histone methyltransferase inhibitors, primary screen, biochemical, AlphaScreen, single concentration, set 2; Histone-lysine N-methyltransferase NSD2 (Homo sapiens), O96028; NSD2 peptide methylation, 120 min; inhibition, % at 12.5 µM; hit rate 0.54% among 310,000; AID 743445, 2014; in the data active = inhibition above about 50%
FGF22 binding-1 = binders of human FGF22 protein, primary screen, FGF22 synaptogenesis inhibitor project, biophysical, thermal shift, single point | activity (Tm shift, normalised), % at 9.99 µM | Fibroblast growth factor 22 (Homo sapiens), Q9HCT0 | hit rate 1.5% among 340,000 | recombinant FGF22 thermal shift, SYPRO orange fluorescence; percent of sucrose octasulfate shift, DMSO zero;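 active = mean Tm shift, scaled 0 neutral to 100 positive control, at about 1.3% or above, every replicate too, limit read from the data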
SIRT5 inh = SIRT5 desuccinylase inhibitors, primary screen, biochemical, fluorescence imaging, single point, set 5 | Purified SirT5, succinyl-peptide AMC, trypsin-coupled fluorescence | hit rate 1.1% among 330,000 | NAD-dependent protein deacylase sirtuin-5, mitochondrial (Homo sapiens), Q9NXA8 | inhibition, % at 15 µM | AID 652115, 2013; in the data active = inhibition above about 15%
Target sequence (Q9NXA8 whole entry, looked up): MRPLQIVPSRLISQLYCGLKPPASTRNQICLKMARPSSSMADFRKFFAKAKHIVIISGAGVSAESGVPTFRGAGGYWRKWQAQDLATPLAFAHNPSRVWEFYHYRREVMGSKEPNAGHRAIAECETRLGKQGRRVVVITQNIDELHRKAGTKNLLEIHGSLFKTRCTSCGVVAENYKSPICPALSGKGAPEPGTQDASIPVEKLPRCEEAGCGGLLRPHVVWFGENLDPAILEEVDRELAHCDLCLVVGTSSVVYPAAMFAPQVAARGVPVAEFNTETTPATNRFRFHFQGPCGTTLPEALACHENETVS
UCH37 confirm = retest of human UCH37 deubiquitinase inhibitors, confirmation, biochemical, Ub-AMC cleavage rate, fluorescence; shares compounds with UCH37 inh; Proteasome-bound UCH37; inhibition, % at 20 µM; hit rate 27% among 480;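 active = average inhibition over replicates above about 50%, so the earlier screening hit is confirmed, limit read from the data; inactive = the rest, counted as false positives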;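 note: based on cleavage rate fitted by regression over a 30 min kinetic read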
FGF22 binding-2 = binders of human FGF22 protein, dose response, FGF22 synaptogenesis inhibitor project, biophysical, thermal shift, cherry-pick retest; shares compounds with FGF22 binding-1; hit rate 2% among 1,000; recombinant FGF22 thermal shift, SYPRO orange fluorescence; thermal shift activity, °C (ΔTm) at 38 µM;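 active = fitted rise in melting shift crosses a set limit at or below the top valid dose tested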
TSA no protein = compound-only thermal shift signal without protein, dose response, artefact control for FGF22 binder project, biochemical, cherry-picked samples, RT-PCR instrument; compound-only SYPRO orange thermal shift counter-screen, no protein; shares compounds with FGF22 binding-1; hit rate 2% among 1,000; AID 743019, 2013; AC50, µM (highest dose often 38 µM);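 active = rising signal whose fitted curve reaches the 0.54 level within the top valid dose, showing a melting point, actives reach about 13 µM in these data; inactive = the rest, including activity in the opposite direction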; note: value is where the raw curve crosses a fixed level and not half-maximal
CASP1 counter = human caspase-1 inhibitors, dose response, selectivity assay for caspase-6 inhibitor project, biochemical, Z-YVAD-R110 fluorescence, cherry-pick, set 2 | shares compounds with CASP6 VEID inh | purified caspase-1, Z-YVAD-R110 cleavage fluorescence | activity change, negative = inhibition, % at 35 µM | 100 tested, under 10 active;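 active = compounds lowering fluorescence whose fitted half-maximal concentration is no more than twice their top tested dose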
Alpha artifact = AlphaScreen signal interference with preloaded methylated product, dose response, artefact control for NSD2 inhibitor project, biochemical, cherry-picked samples; shares compounds with NSD2 HMT inh; AlphaScreen artifact counterscreen, preloaded methylated H4 peptide; AC35, µM (top dose mostly 10 µM); hit rate 9.4% among 1,500; AID 1053174, 2014; call rule not given here
Numbers stand for hits; 0 = inactive; - = no result shown; + = active, no number.

SMILES	CASP6 VEID inh	UCH37 inh	NSD2 HMT inh	FGF22 binding-1	SIRT5 inh	UCH37 confirm	Alpha artifact	others
COCc1cn(CC[C@H]2CC[C@@H](NC(=O)Nc3ccc(OC)cc3)[C@H](CO)O2)nn1	0	-	-	0	0	-	-
CO[C@@H](CN(C)S(=O)(=O)c1ccc(Cl)cc1)[C@@H](C)CN([C@H](C)CO)S(=O)(=O)c1cccc(Cl)c1	0	-	-	1.4	0	-	-	FGF22 binding-2=0;TSA no protein=0
CC(=NNc1ccc([N+](=O)[O-])cc1)c1c[nH]c2ccccc12	-	0	-	-	-	-	-
Cc1[nH][nH]c(=O)c1C(c1c(C)[nH][nH]c1=O)c1cn(C)c2ccccc12	0	90	51	0	0	57	0
O=C(NC1=C(NC2CCS(=O)(=O)C2)C(=O)c2ccccc2C1=O)c1ccccc1 (stereo not given)	95	62	109	0	0	60	0
COc1ccc(S(=O)(=O)Nc2ccc3c(c2)C(=O)N([C@H](C)CO)C[C@H](C)[C@@H](CN(C)Cc2ccncc2)OCCCC[C@H](C)O3)cc1	0	-	-	0	0	-	-
CCOc1ccccc1NC(=O)COC(=O)c1ccc(S(=O)(=O)N2CCCC2)cc1	0	0	0	0	0	-	-
COc1ccc(C(C[N+](=O)[O-])c2c(C)[nH]n(-c3ccccc3)c2=O)cc1 (stereo not given)	0	77	92	0	0	0	0
COc1ccc(CC(C)=NNC(=O)c2cc(C)oc2C)cc1	-	0	-	-	-	-	-
CCN(C[C@H]1[C@H](c2ccccc2)[C@@H](CO)N1C(C)=O)C(=O)c1cccc(F)c1	0	-	-	0	-	-	-
Cc1c(N=C2C=CC(=O)c3ccccc32)c(=O)n(-c2ccccc2)n1C	0	61	89	0	0	0	0
Cc1cc(C)n(N=Cc2ccccc2O)c(=O)c1	-	0	-	-	-	-	-
Cc1ccc(S(=O)(=O)N2C[C@]3(O)C[C@@H]4C(=O)N(c5ccccc5)C(=O)[C@@H]4C[C@]3(OC(=O)NCc3ccccc3)C2)cc1	0	-	-	0	0	-	-
C[C@H](CO)N1C[C@H](C)[C@H](CN(C)S(=O)(=O)c2cn(C)cn2)Oc2ncc(-c3cccc(C(F)(F)F)c3)cc2C1=O	0	-	-	0	0	-	-
CCCCNC1=CC(=O)C(=O)c2ccccc21	0	49	140	0	0	0	0
CC(=O)Nc1ccc(/C(C)=N/Nc2nc(Nc3ccccc3)nc(N3CCOCC3)n2)cc1	0	-	0	1.6	0	-	-	FGF22 binding-2=0;TSA no protein=0
CCOC(=O)NCN1C(=O)C2C3C=CC(C3)C2C1=O (stereo not given)	-	0	0	-	-	-	-
C[C@@H]1CCCCO[C@H](CN(C)CC2CCCCC2)[C@H](C)CN([C@@H](C)CO)C(=O)c2cc(NC(=O)Nc3cccc4ccccc34)ccc2O1	0	-	-	0	0	-	-
CC(C)C#Cc1ccc2c(c1)O[C@H](CN(C)C(=O)CC1CC1)[C@@H](C)CN([C@H](C)CO)S2(=O)=O	0	-	-	0	0	-	-
Cc1c(NC(=O)C(C)OC(=O)c2ccc([N+](=O)[O-])s2)c(=O)n(-c2ccccc2)n1C (stereo not given)	94	77	115	0	0	0	0	CASP1 counter=0
CC(C)=CCC1=C(OCC(=O)O)C(=O)c2ccccc2C1=O	-	81	127	0	0	0	0
O=C(C1CCC1)N1CC2(C1)[C@H](c1ccccc1)[C@@H](CO)N2Cc1cccnc1	0	-	-	0	0	-	-
CCc1ccc2nc(N)sc2c1	0	0	0	2.4	0	-	-	FGF22 binding-2=0;TSA no protein=0
CO[C@@H]1CN(C)C(=O)c2ccc(NC(=O)C3CCCC3)cc2OC[C@@H](C)N(C(=O)c2ccccc2)C[C@H]1C	0	-	-	0	0	-	-
O=C(C[C@@H]1C=C[C@H](NC(=O)c2cnccn2)[C@H](CO)O1)NCc1ccccc1F	0	-	-	0	0	-	-
SMILES	CASP6 VEID inh	UCH37 inh	NSD2 HMT inh	FGF22 binding-1	SIRT5 inh	UCH37 confirm	Alpha artifact	others
C[C@@H]1CN([C@H](C)CO)C(=O)c2cc(NC(=O)Nc3ccccc3)ccc2O[C@@H](C)CCCCO[C@H]1CN(C)C(=O)C1CCCCC1	0	-	-	0	0	-	-
COc1ccc(Cc2nnc(NS(=O)(=O)c3ccccc3)s2)cc1	0	0	0	26	0	-	-	FGF22 binding-2=0;TSA no protein=0
CCCc1nc2c(=O)n(C)c(=O)nc-2n(C)n1	96	100	-	0	0	100	-	CASP1 counter=0
COc1ccc(Nc2nc(OC)nc(N3CCOCC3)n2)cc1	0	0	-	0	0	-	-
O=C(NN=Cc1cccc([N+](=O)[O-])c1)c1ccccc1-n1cccc1	-	0	-	-	-	-	-
Cc1noc(C)c1NC(=O)N(C)C[C@@H]1Oc2ccc(NC(=O)Cn3cnnn3)cc2CC(=O)N([C@@H](C)CO)C[C@H]1C	-	-	-	0	-	-	-
CCN(CC)CCCNc1nc2cc(OC)c(OC)cc2c2nc(-c3ccccc3)nn12	-	0	-	-	-	-	-
CN1CCN(C2=C(Cl)C(=O)c3ccccc3C2=O)CC1	99	97	106	0	0	97	0
CO[C@@H]1CC[C@@H]2CCN(C)C(=O)CC3(CCCCC3)CN(C)C(=O)c3cccc(C#N)c3OC[C@@H]1O2	0	-	-	0	0	-	-
O=C1C=C(N(CCO)Cc2ccccc2)c2ccccc2C1=O	-	92	76	-	-	111	0
NS(=O)(=O)c1ccc(N=Nc2ccc(=O)[nH]c2O)cc1	70	32	110	0	0	0	0
[O-][n+]1cccc2c(Br)cc(Br)c(O)c21	0	45	61	0	0	0	0
CCN1/C(=C/C(C)=C/c2sc3ccccc3[n+]2CC)Sc2ccccc21	0	28	112	0	0	0	5.5µM
Cc1ccc(NC(=O)CN(C)C(C)C(=O)Nc2ccc(S(=O)(=O)N3CCCC3)cc2)cc1 (stereo not given)	0	0	0	13	0	-	-	FGF22 binding-2=0;TSA no protein=0
CN1CCC/C1=C/C=C1\SC(=S)NC1=O	0	35	53	0	0	0	0
NC1=C(Cl)C(=O)c2ccc(S(N)(=O)=O)cc2C1=O	100	89	114	0	0	92	0
O=C1C=C(N2CCOCC2)c2ccccc2C1=O	100	97	+	0	0	130	0
